Active and inactive are the calls of the source. The calls are words filed in the database; no cut-off is given here.
Tests used:
HEK293 = experiment: Activation of GAL4 fused human RXR expressed in HEK293 cells at 10 uM after 24 hrs by luciferase reporter gene assay
[1] = Agonist activity at LXR in human HepG2 cells assessed as upregulation of SCD1 mRNA levels at 10 uM after 6 hrs by qPCR analysis; assay type: cell-based
In short: (§1)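 HepG2 cells treated with ligand (10 μM). Total RNA was extracted with TRIZOL; 2 µg was reverse-transcribed (1 h, 42 °C). SREBP1c, FASN and SCD1 transcripts were measured by qPCR. Mean ± SD of three biological samples; ANOVA with Dunnett's test.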

[2] = Agonist activity at LXR in human U937 cells assessed as upregulation of FASN mRNA levels at 10 uM after 6 hrs by qPCR analysis; assay type: cell-based
In short: (§2)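 U937 cells, 3x10⁶ in 10 ml RPMI with 10% FBS, differentiated with PMA 10 ng/ml for 72 h at 37 °C, then treated with ligand (10 μM) for 6 h. Total RNA was isolated with TRIZOL; 2 µg was reverse-transcribed for 1 h at 42 °C. Transcripts were measured by qPCR. Mean ± SD of three biological samples; ANOVA with Dunnett's test.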

Homo sapiens [3] = species: Homo sapiens; experiment: Agonist activity at LXR in human U937 cells assessed as downregulation of LPS-induced CCL2 mRNA expression at 10 uM after 6 hrs by qPCR analysis; assay type: cell-based
In short: (§3)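 PMA-differentiated U937 cells (10 ng/ml PMA, 72 h) were given LPS 100 ng/ml together with compound (10 μM) for 6 h. CCL2 and TNFα mRNA were measured by qPCR after TRIZOL RNA extraction and reverse transcription. Three biological samples per group, mean ± SD.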

[4] = Agonist activity at LXR in human HepG2 cells assessed as upregulation of FASN mRNA levels at 10 uM after 6 hrs by qPCR analysis; assay type: cell-based
In short: as §1

Homo sapiens [5] = species: Homo sapiens; experiment: Agonist activity at LXR in human U937 cells assessed as downregulation of LPS-induced TNFalpha mRNA expression at 10 uM after 6 hrs by qPCR analysis; assay type: cell-based
In short: as §3

[6] = target: T1, Peroxisome proliferator-activated receptor gamma (Homo sapiens) (UniProt P37231); experiment: Activation of GAL4 fused human PPARgamma expressed in HEK293 cells at 10 uM after 24 hrs by luciferase reporter gene assay
T1 sequence (whole entry): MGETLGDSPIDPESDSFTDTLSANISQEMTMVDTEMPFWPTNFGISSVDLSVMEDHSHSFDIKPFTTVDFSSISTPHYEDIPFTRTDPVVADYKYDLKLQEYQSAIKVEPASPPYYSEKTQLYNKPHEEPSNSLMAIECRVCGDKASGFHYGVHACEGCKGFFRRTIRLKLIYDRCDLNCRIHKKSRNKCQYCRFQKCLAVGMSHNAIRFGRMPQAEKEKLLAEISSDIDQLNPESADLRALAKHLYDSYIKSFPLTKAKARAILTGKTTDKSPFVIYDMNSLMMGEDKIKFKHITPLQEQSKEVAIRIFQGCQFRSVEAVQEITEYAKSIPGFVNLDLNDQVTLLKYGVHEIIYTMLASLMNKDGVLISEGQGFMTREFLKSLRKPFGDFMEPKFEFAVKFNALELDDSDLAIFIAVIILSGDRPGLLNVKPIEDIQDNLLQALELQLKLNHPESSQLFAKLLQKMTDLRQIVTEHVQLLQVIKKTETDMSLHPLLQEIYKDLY

[7] = Agonist activity at LXR in human HepG2 cells assessed as upregulation of SREBP1c mRNA levels at 10 uM after 6 hrs by qPCR analysis; assay type: cell-based
In short: as §1

Homo sapiens [8] = species: Homo sapiens; experiment: Agonist activity at LXR in human U937 cells assessed as upregulation of ABCA1 mRNA levels at 10 uM after 6 hrs by qPCR analysis; assay type: cell-based
In short: as §2

[9] = Agonist activity at LXR in human U937 cells assessed as upregulation of SREBP1c mRNA levels at 10 uM after 6 hrs by qPCR analysis; assay type: cell-based
In short: as §2

[10] = Agonist activity at LXR in human U937 cells assessed as upregulation of SCD1 mRNA levels at 10 uM after 6 hrs by qPCR analysis relative to control; assay type: cell-based; conditions: for Activity: human, 6 h, 10 µM; for fold induction at 10 µM: Homo sapiens, U-937, 6 h, read-out: FC
In short: as §2

[11] = target: T2, Oxysterols receptor LXR-alpha (Homo sapiens) (UniProt Q13133); experiment: Activation of GAL4 fused human LXR alpha expressed in HEK293 cells after 24 hrs by luciferase reporter gene assay relative to 22R-HC; assay type: cell-based
T2 sequence (whole entry): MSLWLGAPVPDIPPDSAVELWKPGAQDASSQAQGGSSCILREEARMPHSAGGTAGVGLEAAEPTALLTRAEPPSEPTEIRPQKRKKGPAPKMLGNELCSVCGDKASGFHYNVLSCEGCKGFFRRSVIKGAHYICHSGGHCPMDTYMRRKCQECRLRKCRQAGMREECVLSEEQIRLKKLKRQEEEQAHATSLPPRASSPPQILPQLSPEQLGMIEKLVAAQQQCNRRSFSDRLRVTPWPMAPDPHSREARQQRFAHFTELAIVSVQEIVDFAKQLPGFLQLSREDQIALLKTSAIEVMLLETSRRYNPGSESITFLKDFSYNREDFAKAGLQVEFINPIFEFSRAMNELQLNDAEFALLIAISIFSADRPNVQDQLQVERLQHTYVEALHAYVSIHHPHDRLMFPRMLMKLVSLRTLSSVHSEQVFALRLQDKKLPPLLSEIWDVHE
In short: (§4)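 HEK293 cells carrying the Gal4-LXR-α or Gal4-LXR-β chimera plus the pMH100X4-TK-luc and Renilla reporters. Treatment started 6 h post-transfection and ran 24 h. Dual luciferase read-out. Efficacy is given as % of the response to 8 μM 22R-HC, ± SD, from three to five independent experiments.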

[12] = target: T3, Oxysterols receptor LXR-beta (Homo sapiens, UniProt P55055); experiment: Activation of GAL4 fused human LXR beta expressed in HEK293 cells after 24 hrs by luciferase reporter gene assay; assay type: cell-based
T3 sequence (P55055 whole entry): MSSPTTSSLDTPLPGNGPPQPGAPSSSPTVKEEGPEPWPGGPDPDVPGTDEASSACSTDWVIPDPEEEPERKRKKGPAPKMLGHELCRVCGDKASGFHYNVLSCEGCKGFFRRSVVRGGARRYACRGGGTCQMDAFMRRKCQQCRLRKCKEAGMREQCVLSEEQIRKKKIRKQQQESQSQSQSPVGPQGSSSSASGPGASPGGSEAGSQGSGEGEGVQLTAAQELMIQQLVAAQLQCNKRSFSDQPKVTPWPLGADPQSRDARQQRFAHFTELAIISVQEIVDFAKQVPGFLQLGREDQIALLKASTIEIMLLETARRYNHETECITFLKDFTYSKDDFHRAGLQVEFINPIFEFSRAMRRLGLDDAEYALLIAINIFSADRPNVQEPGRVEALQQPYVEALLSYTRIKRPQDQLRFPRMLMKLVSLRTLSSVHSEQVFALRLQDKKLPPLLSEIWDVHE
In short: (§5)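 HEK293 cells (4x10⁴/well), grown in DMEM with 10% FBS at 37 °C under 5% CO₂, transiently co-transfected with pMH100X4-TK-luc, Renilla and the Gal4-LXR-α or Gal4-LXR-β plasmid. Dosing began 6 h after transfection and lasted 24 h, at 32, 16, 8, 4, 2 and 1 μM. Dual luciferase read-out. EC50 came from dose-response curves, averaged over three to five independent experiments, ± SD.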

[13] = target: T4, Oxysterols receptor LXR-beta (Homo sapiens) (UniProt P55055); experiment: Activation of GAL4 fused human LXR beta expressed in HEK293 cells after 24 hrs by luciferase reporter gene assay relative to 22R-HC; assay type: cell-based
T4 sequence (whole entry): T3 sequence (P55055 whole entry)
In short: as §4

[14] = target: T5, Oxysterols receptor LXR-alpha (Homo sapiens, UniProt Q13133); experiment: Activation of GAL4 fused human LXR alpha expressed in HEK293 cells after 24 hrs by luciferase reporter gene assay; assay type: cell-based
T5 sequence (Q13133 whole entry): T2 sequence (whole entry)
In short: as §5

| SMILES | Activity (HEK293) | Activity [1] | Activity [2] | Activity (Homo sapiens [3]) | Activity [4] | Activity (Homo sapiens [5]) | Activity [6] | Activity [7] | Activity (Homo sapiens [8]) | Activity [9] | Activity [10] | Efficacy [11] [%] | EC50 [12] | Efficacy [13] [%] | fold induction at 10 µM [10] | EC50 [14] |
| --- | --- | --- | --- | --- | --- | --- | --- | --- | --- | --- | --- | --- | --- | --- | --- | --- |
| CC[C@@H](C(C)C)[C@H](O)C[C@@H](C)[C@H]1CC[C@H]2[C@@H]3CC=C4C[C@@H](O)CC[C@]4(C)[C@H]3CC[C@]12C | inactive | Not Active | Not Active | Active | Not Active | Active | inactive | Not Active | Active | Not Active | Not Active |  |  |  |  |  |
| CC(C)[C@@H](C)C(=O)C[C@@H](C)[C@H]1CC[C@H]2C3=CC=C4C[C@@H](O)CC[C@]4(C)[C@H]3CC[C@]12C | inactive | Not Active | Not Active |  | Not Active |  | inactive | Not Active | Active | Not Active | Not Active | 151 | Not Active |  |  |  |
| CC(C)[C@@H](C)CC(=O)[C@@H](C)[C@H]1CC[C@H]2C3=CC=C4C[C@@H](O)CC[C@]4(C)[C@H]3CC[C@]12C | inactive | Not Active | Not Active |  | Not Active |  | inactive | Not Active | Active | Not Active | Not Active | 70.2 | Not Active |  |  |  |
| O=S(=O)(c1ccccc1)N(CC(F)(F)F)c1ccc(C(O)(C(F)(F)F)C(F)(F)F)cc1 [T091317] |  | Not Active | Not Active | Active | Not Active |  |  | Not Active | Active | Active | Not Active |  |  |  |  |  |
| CC[C@@H](C(C)C)[C@@H]1O[C@H]1[C@@H](C)[C@H]1CC[C@H]2[C@@H]3CC=C4C[C@@H](O)CC[C@]4(C)[C@H]3CC[C@]12C | inactive | Not Active | Not Active |  | Not Active |  | inactive | Not Active | Active | Not Active | Not Active | 56.8 |  | 36.3 |  |  |
| CC(C)[C@@H](C)[C@H](O)C[C@@H](C)[C@H]1CC[C@H]2C3=CC=C4C[C@@H](O)CC[C@]4(C)[C@H]3CC[C@]12C | inactive | Not Active | Not Active |  | Not Active |  | inactive | Not Active | Active | Not Active | Not Active | 63.9 | Not Active |  |  |  |
| CC[C@@H](C(C)C)[C@H]1O[C@@H]1[C@@H](C)[C@H]1CC[C@H]2[C@@H]3CC=C4C[C@@H](O)CC[C@]4(C)[C@H]3CC[C@]12C | inactive | Not Active | Not Active |  | Not Active | Active | inactive | Active | Active | Not Active | Not Active | 489 |  | 142 |  |  |
| CC(C)[C@@H](C)[C@@H]1O[C@H]1[C@@H](C)[C@H]1CC[C@H]2C3=CC=C4C[C@@H](O)CC[C@]4(C)[C@H]3CC[C@]12C | inactive | Not Active | Not Active | Active | Not Active |  | inactive | Active | Active | Not Active |  | 51.7 |  | 48.5 | < 2 |  |
| CC[C@H](CC(=O)[C@@H](C)[C@H]1CC[C@H]2[C@@H]3CC=C4C[C@@H](O)CC[C@]4(C)[C@H]3CC[C@]12C)C(C)C |  |  |  |  |  |  |  |  |  |  |  |  | Not Active |  |  | Not Active |
| CC[C@H](C(=O)C[C@@H](C)[C@H]1CC[C@H]2[C@@H]3CC=C4C[C@@H](O)CC[C@]4(C)[C@H]3CC[C@]12C)C(C)C | inactive | Not Active | Not Active |  | Not Active | Active | inactive | Not Active | Active | Not Active |  | 12.4 |  | 46.4 | < 2 |  |

From ChEMBL document CHEMBL4038329, “Side-Chain Modified Ergosterol and Stigmasterol Derivatives as Liver X Receptor Agonists” (J Med Chem, 2017)
